# From ChEMBL document CHEMBL1275301, “Antihypertensive activity of newer 1,4-dihydro-5-pyrimidine carboxamides: synthesis and pharmacological evaluation” (2010)
# Activity calls are given as the source filed them. No cut-off for these calls is given here.
# Key:
# Rattus norvegicus [1] = test: Antihypertensive activity against DOCA-salt induced hypertension in albino rat assessed as reduction in systolic blood pressure at 10 mg/kg, po up to 360 mins by tail-cuff method; type: functional, organism-based; set-up: dose 10 mg/kg; details: Artery
# Summary of the method: (§1)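 Rats given DOCA 20 mg/kg s.c. twice weekly in olive oil for 4 weeks, with 1% w/v NaCl as drinking water, reaching systolic 160–180 mm Hg. Rats were trained in restrainer and tail-cuff sessions. Compounds in 0.5% CMC were dosed at 10 mg/kg by oral feeding needle, with vehicle and nifedipine groups. BP was read before dosing and after, with the tail warmed at 37 °C for 2–5 min. Each compound was run three times in one week and readings averaged.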
# Rattus norvegicus [2] = test: Antihypertensive activity against DOCA-salt induced hypertension in albino rat assessed as reduction in systolic blood pressure at 10 mg/kg, po after 900 mins by tail-cuff method; type: functional; details: Artery, 15 h; summary of the method: as §1
# Rattus norvegicus [3] = test: Antihypertensive activity against DOCA-salt induced hypertension in albino rat assessed as reduction in systolic blood pressure at 10 mg/kg, po after 720 mins by tail-cuff method; type: functional; details: Artery, 12 h; summary of the method: as §1
# Rattus norvegicus [4] = test: Antihypertensive activity against DOCA-salt induced hypertension in albino rat assessed as reduction in systolic blood pressure at 10 mg/kg, po after 600 mins by tail-cuff method; type: functional; details: Artery, 10 h; summary of the method: as §1
# Rattus norvegicus [5] = test: Antihypertensive activity against DOCA-salt induced hypertension in albino rat assessed as reduction in systolic blood pressure at 10 mg/kg, po after 360 mins by tail-cuff method; type: functional; details: Artery, 6 h; summary of the method: as §1
# Rattus norvegicus [6] = test: Antihypertensive activity against DOCA-salt induced hypertension in albino rat assessed as reduction in systolic blood pressure at 10 mg/kg, po after 300 mins by tail-cuff method; type: functional; details: Artery, 5 h; summary of the method: as §1
# Rattus norvegicus [7] = test: Antihypertensive activity against DOCA-salt induced hypertension in albino rat assessed as reduction in systolic blood pressure at 10 mg/kg, po after 240 mins by tail-cuff method; type: functional; details: Artery, 4 h; summary of the method: as §1
# Rattus norvegicus [8] = test: Antihypertensive activity against DOCA-salt induced hypertension in albino rat assessed as reduction in systolic blood pressure at 10 mg/kg, po after 180 mins by tail-cuff method; type: functional; details: Artery, 3 h; summary of the method: as §1
# Rattus norvegicus [9] = test: Antihypertensive activity against DOCA-salt induced hypertension in albino rat assessed as reduction in systolic blood pressure at 10 mg/kg, po after 120 mins by tail-cuff method; type: functional; details: Artery, 2 h; summary of the method: as §1
# Rattus norvegicus [10] = test: Antihypertensive activity against DOCA-salt induced hypertension in albino rat assessed as reduction in systolic blood pressure at 10 mg/kg, po after 60 mins by tail-cuff method; type: functional; details: Artery, 1 h; summary of the method: as §1
# Rattus norvegicus [11] = test: Antihypertensive activity against DOCA-salt induced hypertension in albino rat assessed as reduction in systolic blood pressure at 10 mg/kg, po after 30 mins by tail-cuff method; type: functional; details: Artery, 0.5 h; summary of the method: as §1
# Rattus norvegicus [12] = test: Antihypertensive activity against DOCA-salt induced hypertension in albino rat assessed as reduction in systolic blood pressure at 10 mg/kg, po after 15 mins by tail-cuff method; type: functional; details: Artery, 0.25 h; summary of the method: as §1
Compound,Activity (Rattus norvegicus [1]),inhibition in vivo at 10 mg/kg (Rattus norvegicus [2]) [%],inhibition in vivo at 10 mg/kg (Rattus norvegicus [3]) [%],inhibition in vivo at 10 mg/kg (Rattus norvegicus [4]) [%],inhibition in vivo at 10 mg/kg (Rattus norvegicus [5]) [%],inhibition in vivo at 10 mg/kg (Rattus norvegicus [6]) [%],inhibition in vivo at 10 mg/kg (Rattus norvegicus [7]) [%],inhibition in vivo at 10 mg/kg (Rattus norvegicus [8]) [%],inhibition in vivo at 10 mg/kg (Rattus norvegicus [9]) [%],inhibition in vivo at 10 mg/kg (Rattus norvegicus [10]) [%],inhibition in vivo at 10 mg/kg (Rattus norvegicus [11]) [%],inhibition in vivo at 10 mg/kg (Rattus norvegicus [12]) [%]
CC1=C(C(=O)Nc2ccc([N+](=O)[O-])cc2)C(c2ccc(Br)cc2)N=C(SCc2ccc(Cl)cc2)N1 (centres undefined),Active,19,29.4,34.4,39.2,37.9,29.7,19.1,13.9,10.8,6.2,3.1
CC1=C(C(=O)Nc2ccc(Br)cc2)C(c2ccc(Cl)cc2Cl)N=C(SCc2cccc(Cl)c2)N1 (centres undefined),Active,7.2,11.3,15.4,20.6,18.5,15.9,11.9,8.8,6.2,3.1,1.5
CC1=C(C(=O)Nc2ccc([N+](=O)[O-])cc2)C(c2ccc(Br)cc2)N=C(SCc2ccc(F)cc2)N1 (centres undefined),Active,22.6,27.3,32.3,38.7,34.4,27.2,17.5,12.9,9.7,5.2,2.6
COC(=O)C1=C(C)NC(C)=C(C(=O)OC)C1c1ccccc1[N+](=O)[O-] [NIFEDIPINE],Active,16.9,18.6,24.1,38.1,32.3,25.6,17.5,11.3,7.7,3.1,1.5
CC1=C(C(=O)Nc2ccc([N+](=O)[O-])cc2)C(c2cccc([N+](=O)[O-])c2)N=C(SCc2ccccc2)N1 (centres undefined),Active,14.9,17.5,27.2,32.5,25.6,21,16.5,10.3,7.7,4.1,2.6
CC1=C(C(=O)Nc2ccc(Br)cc2)C(c2ccc(Cl)cc2Cl)N=C(SCc2ccccc2Cl)N1 (centres undefined),Active,16.4,20.6,24.6,38.1,36.4,28.7,22.2,16,11.8,5.7,3.1
CC1=C(C(=O)Nc2ccc(F)cc2)C(c2ccc([N+](=O)[O-])cc2)N=C(SCc2ccc(F)cc2)N1 (centres undefined),Active,13.8,19.6,25.6,33,30.3,25.6,20.1,17,10.8,5.7,3.1
